Laboratory results published in ChEMBL document CHEMBL1671864, “First assessment in humans of the safety, tolerability, pharmacokinetics, and ex vivo pharmacodynamic antimalarial activity of the new artemisinin derivative artemisone” (Antimicrob Agents Chemother, 2008).
≈ marks a conversion by molar mass, not a printed value.

What was measured:
[1] = test system: Plasma; test: Cmax in healthy human plasma assessed as metabolite BAY 78-1788 Cmax at 80 mg, po administered as four 20 mg immediate release tablets daily for 3 days during 10 hrs overnight fasting state measured after 3 day; format: ADME, organism-based; set-up: dose 80 mg, route oral; details: in vivo, 72 h
Outline: (§1)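 Healthy Caucasian males took tablets once daily for 3 days with 240 ml water after a 10-h fast. Heparinised blood was drawn predose and at 0.25–14 h after the first and last doses. Plasma parent drug and metabolites M1–M3 were measured by LC/MS-MS (MRM, deuterated internal standard). Noncompartmental analysis gave Cmax observed, t1/2 = 0.693/kel and MRT = AUMC/AUC. Values are geometric means.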

[2] = test system: Plasma; test: AUC in healthy human plasma assessed as metabolite BAY 78-1788 AUC at 80 mg, po administered as four 20 mg immediate release tablets daily for 3 days during 10 hrs overnight fasting state measured after 1 day; format: ADME, organism-based; set-up: dose 80 mg, time < 10 hr, route oral; details: in vivo
Outline: (§2)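 Healthy Caucasian male volunteers took 40 mg (two 20-mg IR tablets) or 80 mg (four tablets) orally once daily for 3 days, with 240 ml water after a 10-h fast. Plasma was sampled predose to 14 h after the first and last doses. M1/M2/M3 were quantified by LC/MS-MS MRM against a D4-labelled internal standard. Cmax was read from observed data and AUC by log-linear trapezoidal rule, noncompartmental, geometric means.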

[3] = test system: Plasma; test: AUC in healthy human plasma assessed as metabolite BAY 78-1788 AUC at 80 mg, po administered as four 20 mg immediate release tablets daily for 3 days during 10 hrs overnight fasting state measured after 3 day; format: ADME, organism-based; set-up: dose 80 mg, time < 10 hr, route oral; details: in vivo; outline: as §2
[4] = test system: Plasma; test: Tmax in healthy human plasma assessed as metabolite BAY 78-1788 Tmax at 80 mg, po administered as four 20 mg immediate release tablets daily for 3 days during 10 hrs overnight fasting state measured after 1 day; format: ADME, organism-based; details: in vivo, 24 h
Outline: (§3)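 Healthy Caucasian men (8 active, 4 placebo per dose) dosed with tablets daily for 3 days after 10-h fast. Lithium-heparin plasma sampled predose and 0.25–14 h after day-1 and day-3 doses, stored frozen. Parent and M1–M3 quantified by LC/MS-MS in positive-ion MRM. Tmax taken directly from observed individual data.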

[5] = test system: Plasma; test: Tmax in healthy human plasma assessed as metabolite BAY 78-1788 Tmax at 80 mg, po administered as four 20 mg immediate release tablets daily for 3 days during 10 hrs overnight fasting state measured after 3 day; format: ADME, organism-based; details: in vivo, 72 h; outline: as §3
[6] = test system: Plasma; test: Half life in healthy human plasma assessed as metabolite BAY 78-1788 Half life at 80 mg, po administered as four 20 mg immediate release tablets daily for 3 days during 10 hrs overnight fasting state measured after 1 day; format: ADME, organism-based; details: in vivo, 24 h; outline: as §1
[7] = test system: Plasma; test: Half life in healthy human plasma assessed as metabolite BAY 78-1788 Half life at 80 mg, po administered as four 20 mg immediate release tablets daily for 3 days during 10 hrs overnight fasting state measured after 3 day; format: ADME, organism-based; details: in vivo, 72 h; outline: as §1
[8] = test system: Plasma; test: Cmax in healthy human plasma assessed as metabolite BAY 78-1788 Cmax at 80 mg, po administered as single ascending doses during 10 hrs overnight fasting state; format: ADME, organism-based; set-up: dose 80 mg, route oral; details: in vivo
Outline: (§4)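 Healthy Caucasian male volunteers, single oral dose with 240 ml water after a 10-h overnight fast. Heparinised venous blood was drawn predose and at 0.25–14 h. Plasma was stored frozen. Parent drug and metabolites M1–M3 were measured by LC/MS-MS (MRM, deuterated internal standard). Noncompartmental analysis gave Cmax observed, t1/2 = 0.693/kel (terminal regression) and MRT = AUMC/AUC. Values are geometric means.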

[9] = test system: Plasma; test: AUC (0 to infinity) in healthy human plasma assessed as metabolite BAY 78-1788 AUC (0 to infinity) at 80 mg, po administered as single ascending doses during 10 hrs overnight fasting state; format: ADME, organism-based; set-up: dose 80 mg, time infinity, route oral; details: in vivo
Outline: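 Healthy Caucasian male volunteers, single oral dose of 80 mg as four 20-mg immediate-release tablets, taken with 240 ml water after a 10-h overnight fast. Lithium-heparin venous blood was drawn predose and at 0.25–14 h, and plasma was stored frozen. Metabolites M1/M2/M3 were measured by LC/MS-MS (positive-ion MRM, deuterated internal standard). Noncompartmental analysis, AUC by log-linear trapezoidal rule extrapolated to infinity (Clast/kel), geometric means.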

[10] = test system: Plasma; test: Half-life in healthy human plasma assessed as metabolite BAY 78-1788 half-life at 80 mg, po administered as single ascending doses during 10 hrs overnight fasting state; format: ADME, organism-based; details: in vivo; outline: as §4
[11] = test system: Plasma; test: Ratio of AUC (0 to infinity) for metabolite BAY 78-1788 to AUC (0 to infinity) for compound in healthy human plasma at 40 mg, po administered as single dose for 3 days measured after 1 day; format: ADME, organism-based; details: in vivo, 24 h
Outline: (§5)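 Healthy Caucasian men (8 active, 4 placebo per dose) dosed with tablets daily for 3 days after 10-h fast. Plasma sampled 0.25–14 h after first and last doses. Parent and metabolites M1–M3 measured by LC/MS-MS (200 µl plasma). Metabolic ratio is metabolite AUC0-∞ divided by parent AUC0-∞ (log-linear trapezoidal, extrapolated by last concentration/kel). First vs third dose compared by paired t test.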

[12] = test system: Plasma; test: Ratio of AUC (0 to infinity) for metabolite BAY 78-1788 to AUC (0 to infinity) for compound in healthy human plasma at 40 mg, po administered as single dose for 3 days measured after 3 days; format: ADME, organism-based; details: in vivo, 72 h; outline: as §5
[13] = test system: Plasma; test: Ratio of AUC (0 to infinity) for metabolite BAY 78-1788 to AUC (0 to infinity) for compound in healthy human plasma at 80 mg, po administered as single dose for 3 days measured after 1 day; format: ADME, organism-based; details: in vivo, 24 h; outline: as §5
[14] = test system: Plasma; test: Ratio of AUC (0 to infinity) for metabolite BAY 78-1788 to AUC (0 to infinity) for compound in healthy human plasma at 80 mg, po administered as single dose for 3 days measured after 3 days; format: ADME, organism-based; details: in vivo, 72 h; outline: as §5
[15] = test system: Plasmodium falciparum; test: Antimalarial activity against Plasmodium falciparum K1 in human plasma assessed as inhibition of hypoxanthine uptake by intraerythrocytic malaria parasites by hypoxanthine incorporation assay; format: functional, organism-based
Outline: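 K1 or TM90-C2A parasites were sorbitol-synchronized and cultured in RPMI 1640. Drug was diluted in drug-free human serum (0.04–40 ng/ml) or subject plasma was diluted twofold (8–8,192). Parasites were added at 2% hematocrit, 1% parasitemia (>95% rings), and [3H]hypoxanthine uptake was measured over 48 h. IC50 or ID50 came from concentration or dilution-response curves. Equivalent concentration = ID50 × IC50.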

[16] = test system: Plasma; test: Cmax in healthy human plasma assessed as metabolite BAY 78-1788 Cmax at 40 mg, po administered as two 20 mg immediate release tablets daily for 3 days during 10 hrs overnight fasting state measured after 1 day; format: ADME, organism-based; set-up: dose 40 mg, route oral; details: in vivo, 24 h; outline: as §2
[17] = test system: Plasma; test: Cmax in healthy human plasma assessed as metabolite BAY 78-1788 Cmax at 40 mg, po administered as two 20 mg immediate release tablets daily for 3 days during 10 hrs overnight fasting state measured after 3 day; format: ADME, organism-based; set-up: dose 40 mg, route oral; details: in vivo, 72 h; outline: as §1
[18] = test system: Plasma; test: AUC in healthy human plasma assessed as metabolite BAY 78-1788 AUC at 40 mg, po administered as two 20 mg immediate release tablets daily for 3 days during 10 hrs overnight fasting state measured after 1 day; format: ADME, organism-based; set-up: dose 40 mg, time < 10 hr, route oral; details: in vivo; outline: as §2
[19] = test system: Plasma; test: AUC in healthy human plasma assessed as metabolite BAY 78-1788 AUC at 40 mg, po administered as two 20 mg immediate release tablets daily for 3 days during 10 hrs overnight fasting state measured after 3 day; format: ADME, organism-based; set-up: dose 40 mg, time < 10 hr, route oral; details: in vivo; outline: as §2
[20] = test system: Plasma; test: Tmax in healthy human plasma assessed as metabolite BAY 78-1788 Tmax at 40 mg, po administered as two 20 mg immediate release tablets daily for 3 days during 10 hrs overnight fasting state measured after 1 day; format: ADME, organism-based; details: in vivo, 24 h; outline: as §3
[21] = test system: Plasma; test: Tmax in healthy human plasma assessed as metabolite BAY 78-1788 Tmax at 40 mg, po administered as two 20 mg immediate release tablets daily for 3 days during 10 hrs overnight fasting state measured after 3 day; format: ADME, organism-based; details: in vivo, 72 h; outline: as §3
[22] = test system: Plasma; test: Half life in healthy human plasma assessed as metabolite BAY 78-1788 Half life at 40 mg, po administered as two 20 mg immediate release tablets daily for 3 days during 10 hrs overnight fasting state measured after 1 day; format: ADME, organism-based; details: in vivo; outline: as §1
[23] = test system: Plasma; test: Half life in healthy human plasma assessed as metabolite BAY 78-1788 Half life at 40 mg, po administered as two 20 mg immediate release tablets daily for 3 days during 10 hrs overnight fasting state measured after 3 day; format: ADME, organism-based; details: in vivo, 72 h; outline: as §1
[24] = test system: Plasma; test: Cmax in healthy human plasma assessed as metabolite BAY 78-1788 Cmax at 80 mg, po administered as four 20 mg immediate release tablets daily for 3 days during 10 hrs overnight fasting state measured after 1 day; format: ADME, organism-based; set-up: dose 80 mg, route oral; details: in vivo, 24 h; outline: as §1

In the case of `C[C@H]1[C@H](N2CCS(=O)(=O)CC2)O[C@@H]2O[C@]3(C)C[C@H](O)[C@H]4[C@H](C)CC[C@@H]1[C@@]24OO3`, the Cmax [1] is reported as 0.0665 µg/mL, the AUC [2] is reported as 0.3024 µg·h/mL and the AUC [3] is reported as 0.263 µg·h/mL. The Tmax [4] was 2 h, the Tmax [5] was 2.5 h and the t1/2 [6] was 1.59 h. For the same molecule, the t1/2 [7] was 1.44 h, the Cmax [8] was 0.1089 µg/mL and the AUC [9] was 0.3799 µg·h/mL. The t1/2 [10] was 1.36 h, the Ratio [11] was 0.71 and the Ratio [12] was 0.65. For the same molecule, the Ratio [13] was 0.91, the Ratio [14] was 0.82 and the IC50 [15] was 0.0257 mg/L (≈ 0.0616 µM). For the same molecule, the Cmax [16] was 0.0406 µg/mL, the Cmax [17] was 0.0364 µg/mL and the AUC [18] was 0.1173 µg·h/mL. It also gave an AUC [19] of 0.1151 µg·h/mL, a Tmax [20] of 1.75 h and a Tmax [21] of 2 h. For the same molecule, the t1/2 [22] was 1.31 h, the t1/2 [23] was 1.28 h and the Cmax [24] was 0.0872 µg/mL.
